An excerpt weighted towards active compounds, which were near 2.2% of everything screened.
M5 ag: human M5 muscarinic receptor agonists, primary screen, CHO-K1 cells, Fluo-8 calcium fluorescence | activation, % at 3 µM | 0.19% of 360,000 active | AID 624037, 2012 | CHO-K1 hM5 cells; 0% DMSO wells, 100% maximal acetylcholine response | Muscarinic acetylcholine receptor M5 (Homo sapiens), P08912;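 active = activation above the run's mean over test compounds plus 3 SD, cut at about 23% in these data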;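 also: signal is peak over basal fluorescence ratio across the kinetic read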
CHRM5 antagonist: human M5 muscarinic receptor antagonists, primary screen, CHO cells, Fluo-8 calcium fluorescence | AID 624040, 2012 | Muscarinic acetylcholine receptor M5 (Homo sapiens), P08912 | inhibition, % at 3 µM | 0.59% of 360,000 active | CHO-hM5 cells, ACh EC80;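 active = inhibition above a per-plate cutoff, the mean of that plate's test compounds plus 3 SD, cut at about 27% in these data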
M1 antag: human M1 muscarinic receptor antagonists, primary screen, CHO-K1 cells, Fluo-8 calcium fluorescence, 1536-well | Muscarinic acetylcholine receptor M1 (Homo sapiens), P11229 | CHO-K1 hM1, ACh EC80 antagonist | inhibition, % at 3 µM | 1.3% of 360,000 active | AID 588852, 2011;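 active = percent inhibition above its own plate's cutoff, namely the mean of that plate's compound wells plus 3 SD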;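 also: peak over basal fluorescence ratio during 140 s after agonist addition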
Target sequence (P11229 whole entry, looked up): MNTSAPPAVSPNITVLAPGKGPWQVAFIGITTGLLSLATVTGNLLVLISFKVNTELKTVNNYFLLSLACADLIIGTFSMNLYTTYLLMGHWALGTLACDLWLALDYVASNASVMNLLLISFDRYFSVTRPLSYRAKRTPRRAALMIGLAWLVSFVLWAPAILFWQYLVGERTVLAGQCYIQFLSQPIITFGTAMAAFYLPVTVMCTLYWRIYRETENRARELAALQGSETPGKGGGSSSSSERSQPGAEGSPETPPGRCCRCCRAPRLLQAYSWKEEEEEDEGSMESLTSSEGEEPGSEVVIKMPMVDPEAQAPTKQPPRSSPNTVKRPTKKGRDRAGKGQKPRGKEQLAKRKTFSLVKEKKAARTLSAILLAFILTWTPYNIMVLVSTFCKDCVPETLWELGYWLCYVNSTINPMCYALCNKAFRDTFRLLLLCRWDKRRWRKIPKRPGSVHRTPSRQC
CHRM1 PAM: human M1 muscarinic receptor positive allosteric modulators, primary screen, CHO-K1 cells, Fluo-8 calcium fluorescence, 1536-well | Muscarinic acetylcholine receptor M1 (Homo sapiens), P11229 | CHO-K1 hM1, ACh EC20; 0% = ACh EC20, 100% = maximal ACh | activation, % at 3 µM | 0.088% of 360,000 active; in the data active = activation above about 19%, passing the limit was not always enough
M5 PAM: human M5 muscarinic receptor positive allosteric modulators, primary screen, CHO-K1 cells, Fluo-8 calcium fluorescence; CHO-K1 hM5, ACh EC20 PAM; 0% = ACh EC20, 100% = ACh EC100; 0.3% of 360,000 active; AID 624038, 2012; activation, % at 3 µM;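 active = activation above the run cutoff, the mean activation of all test compounds plus 3 SD, cut at about 18% in these data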
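System: CHO-K1 cell line with stable human muscarinic M5 receptor expression | Also added: EC20 acetylcholine as agonist stimulus | Compound: One concentration, 3 µM final (nominal) | Timing: Fluo-8 loading 80 min at 37 °C plus 30 min room temperature | Measured by: Fluo-8 calcium dye fluorescence, kinetic read | Read-out basis: % activation, ACh-normalized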
M1 ag: human M1 muscarinic receptor agonists, primary screen, Fluo-8 calcium fluorescence, CHO-K1 cells, HTS | Muscarinic acetylcholine receptor M1 (Homo sapiens), P11229 | CHO-K1 hM1, agonist mode; 0% DMSO, 100% acetylcholine EC100 | activation, % at 3 µM | 0.33% of 360,000 active | AID 588814, 2011;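 active = activation above the run's mean compound activation plus 3 SD, cut at about 16% in these data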;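 also: peak over basal fluorescence ratio within a 140 s kinetic read after compound addition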
Large screens that a line does not name were inactive; ! = a repeat was not active.

CC(C)C(=O)Nc1ccc(-c2nc3ncccc3o2)cc1	CHRM5 antagonist 30
O=C(NCCc1ccccc1)C(c1ccc(F)cc1)N(C(=O)c1csnn1)C1CC1 (stereo unspecified)	none
Cc1c(CCOC(=O)C23CC4CC(CC(C)(C4)C2)C3)sc[n+]1CC(=O)c1ccccc1	none
CCC(=O)c1ccc2c(c1)N(CCCN(C)C)c1ccccc1S2	CHRM5 antagonist 74, M1 antag 94
Cc1ccc(Cl)cc1Nc1nc(-c2sc(NC(=O)c3ccco3)nc2C)cs1	none
Cc1ccc(C(C)NC(=O)/C(C#N)=C\c2c(C)[nH]c3ccccc23)cc1 (stereo unspecified)	M5 ag 27.0, M1 ag 20.7
COc1ccccc1CCC(=O)OCC(=O)c1c(N)n(CC(C)C)c(=O)n(C)c1=O	none
COc1ccc(-n2nnnc2C(c2cc3ccccc3o2)N2CCN(C/C=C/c3ccccc3)CC2)cc1 (stereo unspecified)	CHRM5 antagonist 36, M1 antag 58
CCN=C1SC(CC(=O)Nc2ccccc2)C(=O)N1CC (stereo unspecified)	M1 antag 29!
Clc1ccc(SCCOCCN2CCCCCC2)cc1	M1 antag 42
CCN(CC)CCSC(=O)C(c1ccccc1)c1ccccc1	CHRM5 antagonist 98.8, M1 antag 100.6
COc1ccc(OCC(=O)Nc2ccc(N3CCN(C(=O)c4ccccc4)CC3)c(Cl)c2)cc1	M1 antag 36
COc1ccc(C(CNC(=O)c2ccc(N3CCCC3=O)cc2)N2CCCC2)cc1 (stereo unspecified)	none
Oc1ccc2ccccc2c1CN1CCN(C/C=C/c2ccccc2)CC1	M1 antag 76.5
O=C1c2ccccc2C(c2nnnn2Cc2ccccc2)N1Cc1cccs1 (stereo unspecified)	none (no result: M1 antag, CHRM1 PAM, M1 ag)
c1ccc(NC2=Nc3cccc4cccc2c34)cc1	none
CC(=O)N1CCCc2cc(S(=O)(=O)N3CCCC(C(=O)N4CCN(c5cc(C)ccc5C)CC4)C3)ccc21 (stereo unspecified)	M1 antag 41
CCOc1ccc(NC(=O)c2ccc(CN3CCc4ccccc4C3)cc2)cc1	M1 antag 39
CC(C)(C)c1ccc(NC(=O)Nc2ccc(F)cc2)cc1	CHRM5 antagonist 79, M1 antag 49
O=C(O)C1C2CCC(O2)C1C(=O)Nc1ccc(Br)cc1F (stereo unspecified)	none
CCN(CCO)C(=O)C(c1ccccc1)c1ccccc1	none
O=C(c1ccc(S(=O)(=O)c2cccc(Cl)c2)c([N+](=O)[O-])c1)N1CCN(c2ccccn2)CC1	CHRM5 antagonist 52, M1 antag 58
C(=C\c1ccccc1)/CN1CCN(C(c2cc3ccccc3o2)c2nnnn2-c2ccc3c(c2)OCCO3)CC1 (stereo unspecified)	CHRM5 antagonist 42, M1 antag 76
C(#Cc1ccccc1)C[N+]1(CC#Cc2ccccc2)CCCCC1	CHRM5 antagonist 42.8, M1 antag 59.6
CCOC(=O)C1=C[C@@H](C2CCCC2)N(S(=O)(=O)c2ccc([N+](=O)[O-])cc2)[C@H]1c1ccccc1	M1 antag 44
O=C(O)CC(CC(=O)Nc1ccc(-n2ccc(C(F)(F)F)n2)cc1)c1ccccc1 (stereo unspecified)	none
COc1cccc(Oc2ccc(C(F)(F)F)cc2NC(=O)CN2C(=O)NC3(CCCC3)C2=O)c1	none
Cc1noc(C)c1S(=O)(=O)N1CCN(c2ccc(Cl)cc2)CC1	none
Cc1ccccc1-n1c(=O)c2ccccc2n(CC(=O)NCc2ccco2)c1=O	none
CC1CCN(CCCOc2ccc(OCc3ccccc3)cc2)CC1	M1 antag 43
FC(F)(F)c1cccc(N2CCN(C(=S)NC3CCCCC3)CC2)c1	none
CNc1nc(NCC2CCCCC2)c2sccc2n1	none
Oc1[nH]c2ccccc2c1/C=N/N1CCCCC1	M1 ag 32
Nc1nc(Nc2ccccc2F)sc1C(=O)c1ccccc1	M5 ag 28, M1 ag 17
Cc1cc2nc(-c3ccc4c(c3)CCC4)ccn2n1	none
CN1CCN(CCOC2Cc3ccccc3Sc3ccc(Cl)cc32)CC1 (stereo unspecified)	none
NC(=O)c1c(NC(=O)c2ccccc2F)sc2c1CCC2	none
Cc1ccccc1SCC(=O)OCC(=O)Nc1sccc1C(N)=O	CHRM5 antagonist 40
C=CCN(c1ccccc1)S(=O)(=O)c1ccc(Cl)c(C(=O)OCC(=O)c2[nH]c(C)c(C(C)=O)c2C)c1	M1 antag 31
CS(=O)(=O)N1CCN(C(=O)c2cc(-c3ccncc3)nc3ccc(Cl)cc23)CC1	M1 antag 31
Cc1ccccc1OCC(=O)Nc1ccc(N2CCN(C)CC2)c(Cl)c1	M1 antag 45
COc1ccc(C2Nc3ccccc3C(=O)N2NS(C)(=O)=O)c(OC)c1 (stereo unspecified)	none
Cc1cc(C)n(C(C)CC(=O)N2CCc3ccccc32)n1 (stereo unspecified)	M1 antag 33
O=C1CCCC(=NNC(=O)c2cc3ccccc3cc2O)C1	M5 ag 26.3
CCCCCCCCN1N=N[C@H]2[C@H]1[C@@H]1C[C@H]2N(C(=O)OC(C)(C)C)O1	none
Cc1ccc(C)c(/C(O)=C2\C(=O)C(=O)N(CCCn3ccnc3)C2c2cccnc2)c1 (stereo unspecified)	M5 PAM 20.2
COCCN(Cc1ccccc1)C(=O)Cc1ccc(OC)c(S(=O)(=O)N2CCOCC2)c1	none
CC1(C)N=C(N)N=C(N)N1c1ccc(CCCCc2ccccc2)cc1	CHRM5 antagonist 40.9, M1 antag 57.5
COC(=O)c1ccccc1C(=O)N1CCCC(CNC(=O)c2ccc(F)cc2)C1 (stereo unspecified)	none
Cc1ccc(C(C)(C)C)c(OCCN2CCCC2)c1	M1 antag 67
O=C(C1CC1)N1c2ccccc2Sc2ccccc21	none
COc1cccc(CNC(=O)c2cc3c(C)nc4ccccc4c3o2)c1	none
CN(CC(O)COc1ccc(OCC(O)CN(C)C2CCCCC2)cc1)C1CCCCC1 (stereo unspecified)	none
O=C(NCc1ccc(F)cc1)c1cc(C2CCCCN2S(=O)(=O)c2ccccc2)on1 (stereo unspecified)	none
O=C(CCCc1cccs1)Nc1nccs1	none
CN(NS(=O)(=O)c1ccc(Br)cc1)c1nc(C(F)(F)F)nc2ccccc12	CHRM5 antagonist 28.6
CC(C)C[C@H]1CNC(=S)N1CC1CCN(CCCC2CCCCC2)CC1	M1 antag 83
Cn1cc(CN2CCCC(C(=O)c3ccc(-c4ccccc4)cc3)C2)cn1 (stereo unspecified)	none
CC12CCC(=O)C=C1CCC1C2C(O)CC2(C)C(c3csc(N)n3)CCC12 (stereo unspecified)	M1 antag 42
O=C1NC(Cc2ccccc2)c2nc3ccccc3c(=O)n2-c2cc3ccccc3cc21 (stereo unspecified)	none
CCN(CCCNC(=O)CNC(=O)c1nn(-c2ccc(OC)c(OC)c2)c(=O)c2ccccc12)c1ccccc1	none

Compound activity as filed in PubChem.
